Source: publication PMC4750707 (Antimicrobial Agents and Chemotherapy, 2016)

Experiments:
Assay in all cases: PBP competition assay with Bocillin FL
Format in all cases: binding
E. coli PBP1a = biological target: T1, E. coli PBP1a (Escherichia coli, UniProt P02918)
T1 sequence (P02918 1-850): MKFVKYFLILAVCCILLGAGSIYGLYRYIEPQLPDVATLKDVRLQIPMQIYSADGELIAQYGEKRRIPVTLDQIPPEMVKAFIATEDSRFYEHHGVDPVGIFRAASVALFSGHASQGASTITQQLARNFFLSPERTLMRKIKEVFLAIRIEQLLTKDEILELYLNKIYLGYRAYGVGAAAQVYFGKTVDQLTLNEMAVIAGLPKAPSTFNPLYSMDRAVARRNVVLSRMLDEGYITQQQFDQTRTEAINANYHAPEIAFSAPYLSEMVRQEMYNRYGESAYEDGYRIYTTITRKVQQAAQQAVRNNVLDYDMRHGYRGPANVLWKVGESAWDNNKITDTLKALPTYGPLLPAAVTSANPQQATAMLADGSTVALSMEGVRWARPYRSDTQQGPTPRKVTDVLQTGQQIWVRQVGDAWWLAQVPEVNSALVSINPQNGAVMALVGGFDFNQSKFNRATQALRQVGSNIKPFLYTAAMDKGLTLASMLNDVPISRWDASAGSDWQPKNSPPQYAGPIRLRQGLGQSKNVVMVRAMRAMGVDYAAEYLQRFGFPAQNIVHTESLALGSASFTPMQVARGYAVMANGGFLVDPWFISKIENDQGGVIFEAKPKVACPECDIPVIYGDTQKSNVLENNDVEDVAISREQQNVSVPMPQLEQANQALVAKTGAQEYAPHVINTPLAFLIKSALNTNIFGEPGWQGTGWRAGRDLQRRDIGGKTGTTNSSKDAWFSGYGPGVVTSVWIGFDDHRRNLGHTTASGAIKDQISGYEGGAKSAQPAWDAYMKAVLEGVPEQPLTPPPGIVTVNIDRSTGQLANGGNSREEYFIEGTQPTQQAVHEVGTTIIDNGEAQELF
Procedure, shortened: (§1)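 E. coli K-12 or P. aeruginosa 1771 grown in BHI at 35°C to A600 ~1.5. Cells in 50 mM phosphate pH 7.0 were French-pressed; membranes pelleted at 150,000 × g. Membranes (10–20 μg protein) were pre-incubated with test compound 10 min at 30°C, then Bocillin FL (100 μM final) 20 min. SDS-PAGE, fluorescence scan. IC50 in μg/ml from ≥8 concentrations versus no-drug control.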

E. coli PBP2 = biological target: T2, E. coli PBP2 (Escherichia coli, UniProt P0AD65)
T2 sequence (P0AD65 1-633): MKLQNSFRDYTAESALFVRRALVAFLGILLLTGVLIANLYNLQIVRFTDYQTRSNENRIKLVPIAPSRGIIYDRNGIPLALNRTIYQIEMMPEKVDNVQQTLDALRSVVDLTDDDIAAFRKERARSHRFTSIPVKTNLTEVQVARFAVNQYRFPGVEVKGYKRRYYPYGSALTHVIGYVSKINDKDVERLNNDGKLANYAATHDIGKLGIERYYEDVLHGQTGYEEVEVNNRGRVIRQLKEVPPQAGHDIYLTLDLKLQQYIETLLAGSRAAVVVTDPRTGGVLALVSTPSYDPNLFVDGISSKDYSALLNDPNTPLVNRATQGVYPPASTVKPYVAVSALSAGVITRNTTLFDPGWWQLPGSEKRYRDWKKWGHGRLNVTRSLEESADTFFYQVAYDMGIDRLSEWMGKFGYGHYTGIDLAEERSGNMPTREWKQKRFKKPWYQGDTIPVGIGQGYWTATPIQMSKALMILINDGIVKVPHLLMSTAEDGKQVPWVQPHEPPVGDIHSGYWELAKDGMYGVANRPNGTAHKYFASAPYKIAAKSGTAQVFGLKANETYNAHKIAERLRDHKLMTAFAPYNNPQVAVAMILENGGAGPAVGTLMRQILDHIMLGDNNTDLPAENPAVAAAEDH
Procedure, shortened: as §1

E. coli PBP3 = biological target: T3, E. coli PBP3 (Escherichia coli, UniProt P0AD68)
T3 sequence (P0AD68 1-588): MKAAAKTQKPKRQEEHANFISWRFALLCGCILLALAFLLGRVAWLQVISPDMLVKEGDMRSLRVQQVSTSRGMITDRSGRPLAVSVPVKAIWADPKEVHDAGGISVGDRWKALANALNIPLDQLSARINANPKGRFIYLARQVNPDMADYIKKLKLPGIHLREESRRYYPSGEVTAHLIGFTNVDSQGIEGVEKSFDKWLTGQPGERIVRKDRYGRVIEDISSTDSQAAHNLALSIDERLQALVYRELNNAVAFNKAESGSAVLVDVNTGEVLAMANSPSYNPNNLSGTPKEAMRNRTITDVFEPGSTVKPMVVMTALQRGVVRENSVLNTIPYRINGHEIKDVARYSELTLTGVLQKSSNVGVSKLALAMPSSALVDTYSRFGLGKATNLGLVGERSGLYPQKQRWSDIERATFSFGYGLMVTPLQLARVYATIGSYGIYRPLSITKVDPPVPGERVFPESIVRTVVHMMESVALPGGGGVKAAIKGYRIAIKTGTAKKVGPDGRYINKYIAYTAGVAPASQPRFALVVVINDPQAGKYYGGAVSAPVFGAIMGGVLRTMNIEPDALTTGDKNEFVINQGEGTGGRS
Procedure, shortened: as §1

P. aeruginosa PBP2 = biological target: T4, P. aeruginosa PBP2 (Pseudomonas aeruginosa, UniProt Q9X6V3)
T4 sequence (Q9X6V3 1-646): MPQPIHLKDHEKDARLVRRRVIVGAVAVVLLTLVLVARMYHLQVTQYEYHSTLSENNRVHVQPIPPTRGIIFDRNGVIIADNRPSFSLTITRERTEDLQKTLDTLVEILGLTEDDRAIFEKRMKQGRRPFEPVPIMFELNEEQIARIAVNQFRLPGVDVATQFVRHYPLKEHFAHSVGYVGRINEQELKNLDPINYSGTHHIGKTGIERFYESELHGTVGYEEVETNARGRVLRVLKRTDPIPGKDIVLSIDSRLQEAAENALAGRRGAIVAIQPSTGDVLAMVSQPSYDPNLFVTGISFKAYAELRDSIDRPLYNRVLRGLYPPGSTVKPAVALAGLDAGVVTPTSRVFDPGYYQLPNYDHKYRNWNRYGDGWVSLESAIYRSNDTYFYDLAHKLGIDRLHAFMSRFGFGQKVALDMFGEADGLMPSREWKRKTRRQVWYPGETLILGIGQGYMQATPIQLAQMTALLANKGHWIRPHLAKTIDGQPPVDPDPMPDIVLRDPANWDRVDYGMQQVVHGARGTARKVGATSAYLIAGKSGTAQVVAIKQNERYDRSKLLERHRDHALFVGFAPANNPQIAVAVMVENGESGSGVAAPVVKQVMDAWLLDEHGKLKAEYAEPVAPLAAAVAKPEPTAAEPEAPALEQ
Procedure, shortened: as §1

Row | IC50 (E. coli PBP1a) [µM] | IC50 (E. coli PBP2) [µM] | IC50 (E. coli PBP3) [µM] | IC50 (P. aeruginosa PBP2) [µM] | SMILES
1 | > 39.9 | 0.0615 | > 39.9 | 0.645 | CC1(C)S[C@@H]2[C@H](/N=C/N3CCCCCC3)C(=O)N2[C@H]1C(=O)O [MEC, amdinocillin]
2 | > 49 | 3.47 | > 49 | 4.15 | NC(=O)[C@@H]1CC[C@@H]2CN1C(=O)N2OS(=O)(=O)O [AVI, avibactam]
3 | 27.4 | > 45.7 | 0.366 | > 45.7 | CC(C)(O/N=C(\C(=O)N[C@@H]1C(=O)N2C(C(=O)[O-])=C(C[n+]3ccccc3)CS[C@H]12)c1csc(N)n1)C(=O)O [CAZ, ceftazidime]
